The source of these data is ChEMBL document CHEMBL4350958, “Rational Design of Short Peptide Variants by Using Kunitzin-RE, an Amphibian-Derived Bioactivity Peptide, for Acquired Potent Broad-Spectrum Antimicrobial and Improved Therapeutic Potential of Commensalism Coinfection of Pathogens” (J Med Chem, 2019).

≈ marks a conversion by molar mass, not a printed value. Where a SMILES comes first, the peptide text is derived from it. Some results are limits rather than exact numbers.

Data set [1] can be described thus: Hemolytic activity in human RBC at 128 uM measured after 1 hr relative to control. The format is ADME, cell-based, Erythrocyte. The note with it: human red blood cells (erythrocytes), read-out: Activity. In outline:
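Fresh human erythrocytes at ~1% (v/v) in PBS pH 7.4, mixed with equal volume of peptide (1-128 µM) for 1 h at 37 °C. After centrifugation, hemoglobin in the supernatant read at 576 nm. Untreated cells set 0% and 0.1% Triton X-100 set 100% hemolysis. At least three independent experiments, each in triplicate.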

The next data set concerns Salmonella typhimurium. The experiment in a line: Antibacterial activity against Salmonella typhimurium ATCC 14028 measured after 24 hrs. The class given is functional, Salmonella enterica subsp. enterica serovar Typhimurium. The note with it: Salmonella enterica, ATCC 14028, 24 h. The method in brief: (§1)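 Broth microdilution adapted from NCCLS. Mid-log bacteria were diluted in MHB to a final (0.5–1) × 10^5 CFU mL−1. Peptides were serially diluted in 0.2% BSA and mixed with an equal volume of cells. After 24 h at 37 °C, MIC was read at A492 as the lowest concentration inhibiting 95% of growth. At least three independent experiments, each with three technical replicates.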

The test system of data set [2] is Escherichia coli. The experiment in a line: Antibacterial activity against Escherichia coli K88 measured after 24 hrs. The format is functional. The conditions noted are these: K88, 24 h. In outline: as §1
Data set [3] relates to Escherichia coli. The experiment in a line: Antibacterial activity against Escherichia coli K99 measured after 24 hrs. The note with it: K99, 24 h. The class given is functional. The method in brief:
as §1

Data set [4] concerns Candida parapsilosis. Put plainly: Antifungal activity against Candida parapsilosis cgmcc2.3989 measured after 48 hrs by broth microdilution method. The format is functional. The conditions noted are these: Lodderomyces parapsilosis, cgmcc2.3989, 48 h. The method in brief:
(§2)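 Modified CLSI M27-A2 microdilution. Yeast colonies were diluted in MOPS-buffered RPMI 1640 to a final (0.5–1) × 10^3 CFU mL−1 and mixed with an equal volume of peptide serially diluted in 0.2% BSA. After 48 h at 28 °C, MIC was read at A492 as the lowest concentration inhibiting 95% of growth. At least three independent experiments, each with three technical replicates.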
On the technique in general: Dilution methods test growth across graded concentrations, often in twofold steps.

In another data set the test system is Candida tropicalis. The experiment in a line: Antifungal activity against Candida tropicalis cgmcc2.1975 measured after 48 hrs by broth microdilution method. The class given is functional. The conditions noted are these: cgmcc2.1975, 48 h. The method in brief:
as §2

Data set [5] deals with Escherichia coli. The experiment in a line: Bactericidal activity against Escherichia coli K88 incubated for 24 hrs followed by replating on agar plate and measured after overnight incubation. The class given is functional. The conditions noted are these: K88, 24 h, read-out: MBC>99.9. The method in brief:
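Mid-log bacteria diluted in MHB to (0.5–1) × 10^5 CFU/mL and mixed 1:1 with peptide serially diluted in 0.2% BSA. After 24 h at 37 °C, 50 μL of each mixture was plated on agar and incubated overnight. MBC taken as the lowest concentration killing >99.9% of cells. At least three independent experiments, each with three technical replicates.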

Data set [6] concerns Candida albicans. The experiment in a line: Fungicidal activity against Candida albicans cgmcc2.2086 incubated for 48 hrs followed by replating on YM agar plate and measured after 48 hrs. The class given is functional. In outline:
(§3)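 Yeast diluted in MOPS-buffered RPMI 1640 to (0.5–1) × 10^3 CFU/mL (CLSI M27-A2, modified) and mixed 1:1 with peptide serially diluted in 0.2% BSA. After 48 h at 28 °C, 50 μL per well was plated on YM agar and incubated 48 h at 28 °C. MFC taken as the lowest concentration killing ≥99.9% of cells. Three or more independent experiments, triplicate wells.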

In data set [7] the test system is Candida parapsilosis. Put plainly: Fungicidal activity against Candida parapsilosis cgmcc2.3989 incubated for 48 hrs followed by replating on YM agar plate and measured after 48 hrs. The class given is functional. In outline: as §3
For data set [8], the system named is Escherichia coli. Put plainly: Antibacterial activity against Escherichia coli ATCC 25922 measured after 18 to 24 hrs in presence of NaCl. The format is functional.
Data set [9] deals with Escherichia coli. The experiment in a line: Antibacterial activity against Escherichia coli ATCC 25922 measured after 18 to 24 hrs in presence of FeCl3. The format is functional.
For data set [10], the system named is Staphylococcus aureus. The experiment in a line: Antibacterial activity against Staphylococcus aureus ATCC 29213 measured after 18 to 24 hrs in presence of KCl. The format is functional.
The subject of data set [11] is Staphylococcus aureus. The experiment in a line: Antibacterial activity against Staphylococcus aureus ATCC 29213 measured after 18 to 24 hrs in presence of MgCl2. The class given is functional.
In data set [12] the test system is Candida albicans. Put plainly: Antifungal activity against Candida albicans cgmcc2.2086 measured after 48 hrs in presence of ZnCl by broth microdilution method. The class given is functional. The note with it: cgmcc2.2086, 48 h.
Another data set concerns Lipopolysaccharide (LPS). The experiment in a line: Displacement of BODIPY-TR-cadaverine from Escherichia coli O111:B4 LPS after 1 hr by spectrofluorophotometric method. The method in brief:
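LPS from E. coli O111:B4 (50 μg/mL) preincubated 4 h with BODIPY-TR-cadaverine (5 μg/mL) in 50 mM Tris, pH 7.4. Mixed with equal volume of peptide (1-64 µM) and incubated 1 h at 37 °C, then fluorescence read. %ΔF = (Fobs−F0)/(F100−F0)×100, with 10 μg mL-1 polymyxin B defining F100. Three technical replicates per experiment.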

Data set [13] is described as follows: Therapeutic index, ratio of MHC10 for hemolytic activity in human RBC to MIC95 against Escherichia coli ATCC 25922. The format is toxicity. The note with it: human red blood cells (erythrocytes), pooled result: one value given for 9 cell lines, strains, targets or settings, read-out: TI. The method in brief: (§4)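 Therapeutic index = MHC divided by MIC. MHC is the lowest concentration giving >10% lysis of human RBC (1 h, 37 °C, 1-128 µM, A576). MIC is 95% growth inhibition by broth microdilution: bacteria in MHB 24 h at 37 °C; Candida in MOPS-buffered RPMI 1640 at (0.5–1) × 10^3 CFU mL−1, 48 h at 28 °C.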

Data set [14] is described as follows: Therapeutic index, ratio of MHC10 for hemolytic activity in human RBC to MIC95 against Staphylococcus aureus ATCC 25923. The format is toxicity. The conditions noted are these: human red blood cells (erythrocytes), read-out: TI. The method in brief:
as §4

The next data set relates to Lipid bilayer. The experiment in a line: Induction of membrane disruption in PG/CL/PE large unilamellar vesicles assessed as calcein-entrapped liposome leakage at 64 uM after 15 mins by spectrofluorophotometric assay relative to control. In outline:
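Calcein (70 mM)-loaded LUVs of PG/CL/PE (2:1:7 w/w/w, E. coli membrane mimic), made by freeze-thaw and 100-nm extrusion, free dye removed on Sephadex G-50. LUVs (100 μM) exposed to peptide (1–64 μM) for 15 min. Leakage read at ex 490/em 520 nm: liposomes alone are background, Triton X-100 is 100%. Independent triplicates.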

Data set [15] in a line: Conformational stability in 50% trifluoro-ethyl alcohol assessed as alpha-helical structural propensity by measuring absorption spectra at minimum dichroic band at 35 uM by CD spectra analysis. The format is physicochemical. The method in brief:
(§5)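 CD spectra from 190 to 250 nm of peptide at 35 μM in 10 mM PBS, 30 mM SDS micelles or 50% TFE, recorded in a 1.0-mm quartz cell. Ellipticity was converted to mean residue ellipticity. Three independent scans, each averaged over more than 3 runs.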

A short description of data set [16]: Conformational stability in sodium dodecyl sulfate at 35 uM by CD spectra analysis. The format is physicochemical. In outline:
as §5

The MBC is the lowest tested concentration that kills the bacteria rather than only halting them. As for `CC[C@H](C)[C@H](NC(=O)CN)C(=O)NCC(=O)N[C@@H](C)C(=O)N[C@H](C(=O)N[C@@H](CC(C)C)C(=O)N[C@@H](CCCCN)C(=O)N[C@H](C(=O)N[C@@H](CC(C)C)C(=O)N[C@H](C(=O)N[C@H](C(=O)NCC(=O)N[C@@H](CC(C)C)C(=O)N1CCC[C@H]1C(=O)N[C@@H](C)C(=O)N[C@@H](CC(C)C)C(=O)N[C@H](C(=O)N[C@@H](CO)C(=O)N[C@@H](Cc1c[nH]c2ccccc12)C(=O)N[C@H](C(=O)N[C@@H](CCCCN)C(=O)N[C@@H](CCCNC(=N)N)C(=O)N[C@@H](CCCCN)C(=O)N[C@@H](CCCNC(=N)N)C(=O)N[C@@H](CCC(N)=O)C(=O)N[C@@H](CCC(N)=O)C(N)=O)[C@@H](C)CC)[C@@H](C)CC)[C@@H](C)O)[C@@H](C)O)C(C)C)C(C)C` [MELITTIN], in data set [1], the hemolysis at 1 h, 128 µM was in the range of 84 to 94%. The MIC95 was 2 µM (≈ 5.69 µg/mL) with Salmonella typhimurium; 1 µM (≈ 2.85 µg/mL) against Escherichia coli [2]; 2 µM (≈ 5.69 µg/mL) with Escherichia coli [3]; 2 µM (≈ 5.69 µg/mL) in the data set on Candida parapsilosis [4]; 4 µM (≈ 11.4 µg/mL) in the data set on Candida tropicalis; 4 µM in the data set on Escherichia coli [8]. In addition, the MIC95 in the data set on Escherichia coli [9] was 2 µM; in the data set with Staphylococcus aureus [10] it was 4 µM; in the data set on Staphylococcus aureus [11], 4 µM; in the data set on Candida albicans [12], 4 µM. The MBC in the data set on Escherichia coli [5] is 2 µM (≈ 5.69 µg/mL). The figures for the “MFC<=99.9” value against Candida albicans [6] and against Candida parapsilosis [7] were 8 µM (≈ 22.8 µg/mL) and 4 µM (≈ 11.4 µg/mL), respectively. The Activity result in the data set with Lipopolysaccharide (LPS) is “Dose-dependent effect”. Besides, the selectivity ratio in data set [13] turned out to be 0.54; in data set [14], 0.35.

`CC[C@H](C)[C@H](NC(=O)[C@H](CCCCN)NC(=O)[C@H](C)NC(=O)[C@H](C)N)C(=O)N[C@H](C(=O)N[C@@H](CC(C)C)C(=O)N[C@@H](CC(N)=O)C(=O)N1CCC[C@H]1C(=O)N[C@@H](CCCCN)C(=O)N[C@@H](Cc1ccccc1)C(=O)N[C@@H](CCCNC(=N)N)C(=O)N[C@@H](CS)C(=O)N[C@@H](CCCCN)C(=O)N[C@@H](C)C(=O)N[C@@H](C)C(=O)N[C@@H](Cc1ccccc1)C(=O)N[C@@H](CS)C(N)=O)[C@@H](C)CC` (H-AAKIILNPKFRCKAAFC-NH2): the hemolysis at 1 h, 128 µM in data set [1] was determined as 20%. For the same compound, the MIC95 against Salmonella typhimurium is 64 µM (≈ 121 µg/mL); with Escherichia coli [2], 32 µM (≈ 60.6 µg/mL); in the data set on Escherichia coli [3] it was 32 µM (≈ 60.6 µg/mL); against Candida parapsilosis [4] it was > 128 µM; in the data set with Candida tropicalis it was > 128 µM; with Escherichia coli [8], > 128 µM. Besides, the MIC95 was 32 µM with Escherichia coli [9], > 128 µM with Staphylococcus aureus [10], > 128 µM in the data set with Staphylococcus aureus [11] and > 128 µM in the data set on Candida albicans [12]. Also, the minimal bactericidal concentration (MBC) in the data set with Escherichia coli [5] turned out to be 64 µM (≈ 121 µg/mL). Further, the Activity was < 5% in the data set with Lipid bilayer and “Dose-dependent effect” with Lipopolysaccharide (LPS). The selectivity ratio in data set [13] stood at 0.5; in [14], 0.3. For the same compound, the Stability result in data set [15] and in data set [16] was “Unstable” throughout.
